≈ marks a conversion by molar mass, not a printed value. Calls of active or inactive are those of the source. No cut-off for these calls is given here. Bridge positions count the residues as written; N and C are the ends. Peptide text beside a SMILES is read from it. I, II: the chains in the order shown.
Assays:
[1] = test system: Staphylococcus aureus; assay: Antimicrobial activity against methicillin-resistant Staphylococcus aureus CCARM 3695 treated with sample containing 25 to 200 ug/ml drug incubated with PBS containing 50% normal human serum for 10 mins measured after 3 hrs by radial diffusion assay; type: functional, organism-based
Method in brief: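 Normal human serum from three donors, heat-treated 30 min at 56°C. Peptide at 25–200 µg/ml in PBS with 50% serum, held 10 min at 37°C; 5 µl placed in 3-mm wells. Underlay: 1% agarose, 9 mM phosphate, 1 mM citrate, 0.3 mg/ml TSB, pH 7.4, with 4 x 10^6 CFU/ml mid-log MRSA. After 3 h at 37°C, overlaid (1% agarose, 6% TSB), incubated overnight. Clear zones in units (1 mm = 10 units); triplicate means.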

[2] = test system: Listeria monocytogenes; assay: Antimicrobial activity against Listeria monocytogenes ATCC 19111 infected in BALB/c mouse assessed as survival of mouse at 4 mg/kg, iv administered 2 hrs after bacterial challenge measured after 4 days; type: functional, organism-based; set-up: dose 4 mg/kg
Method in brief: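 Mice (n = 10) were infected by tail vein with 2 x 10^5 L. monocytogenes, grown 18 h at 37°C in brain heart infusion broth. A single i.v. dose of 4 mg/kg in 100 µl PBS was given 2 h after infection; PBS-treated infected mice served as vehicle control. Surviving mice were counted daily for 15 days.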

[3] = test system: Staphylococcus aureus; assay: Antimicrobial activity against methicillin-resistant Staphylococcus aureus CCARM 3695 treated with sample containing 25 to 200 ug/ml drug incubated with PBS for 10 mins measured after 3 hrs by radial diffusion assay; type: functional, organism-based
Method in brief: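 Serum-free radial diffusion. Peptide in PBS alone (200 µg/ml control) held 10 min at 37°C; 5 µl placed in 3-mm wells. Underlay: pH 7.4 agarose, phosphate/citrate, 0.3 mg/ml TSB, mid-log MRSA 4 x 10^6 CFU/ml. After 3 h at 37°C, TSB-agarose overlay, incubated overnight. Clear-zone diameter read to 0.1 mm (1 mm = 10 units).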

[4] = test system: Listeria monocytogenes; assay: Antimicrobial activity against Listeria monocytogenes ATCC 19111 infected in BALB/c mouse assessed as survival of mouse at 4 mg/kg, iv administered immediately after bacterial challenge measured after 6 days; type: functional; details: ATCC 19111, 144 h
Method in brief: (§1)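 L. monocytogenes grown 18 h at 37°C in brain heart infusion broth and frozen at –80°C; viability checked by plating. Mice infected via tail vein with 2 x 10^5 bacteria each. A single 4 mg/kg i.v. dose in 100 µl PBS was given immediately or 2 h after infection; PBS vehicle controls. Ten mice per group; survivors counted daily for 15 days.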

[5] = test system: Mus musculus; assay: Toxicity in BALB/c mouse assessed as lethality at 4 mg/kg, iv repeated 4 times at 1-day interval measured after 2 weeks; type: organism-based; set-up: dose 4 mg/kg, route intravenous; details: in vivo, 336 h
Method in brief: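 Uninfected mice (n = 10) given 4 mg/kg i.v., repeated four times at 1-day intervals. Deaths monitored for 2 weeks.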

[6] = test system: Listeria monocytogenes; assay: Antimicrobial activity against Listeria monocytogenes ATCC 19111 infected in BALB/c mouse assessed as survival of mouse at 4 mg/kg, iv administered immediately after bacterial challenge measured after 15 days; type: functional; details: ATCC 19111, 360 h; method in brief: as §1
[7] = test system: Enterococcus faecium; assay: Antimicrobial activity against vancomycin-resistant Enterococcus faecium CCARM 5029 after 18 hrs by broth microdilution assay; type: functional; details: CCARM 5029, 18 h
Method in brief: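 Broth microdilution (modified CLSI). Overnight stationary-phase Mueller-Hinton broth cultures diluted to 2 x 10^5 CFU/ml final. Peptide serially twofold diluted in 0.01% acetic acid (stock series 640 down to 10 µg/ml); 11 µl added to 100 µl of bacteria. After 18 h at 37°C, MIC taken as the lowest concentration preventing visible turbidity.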

[8] = test system: Listeria monocytogenes; assay: Antimicrobial activity against Listeria monocytogenes ATCC 19111 infected in BALB/c mouse assessed as reduction in number of recovered CFU in liver at 100 ug, iv measured after 3 days; type: functional, organism-based
Method in brief: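 Mice were infected i.v. with L. monocytogenes and immediately given 100 µg peptide in 100 µl PBS i.v.; PBS alone served as control. On days 1 and 3, liver and spleen were homogenized in PBS/0.1% BSA, serially diluted, and plated on TSA with 5% sheep blood. Colonies were counted after 18 h at 37°C. Three independent experiments; mean ± SD.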

[9] = test system: Staphylococcus aureus; assay: Antimicrobial activity against methicillin-resistant Staphylococcus aureus CCARM 3695 treated with supernatant containing 2 mg drug incubated for 10 mins with PBS centrifuged for 3 hrs by radial diffusion assay; type: functional, organism-based
Method in brief: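 2 mg peptide incubated 10 min at 37°C in 2 ml PBS, either serum-free or with 50% heat-treated normal human serum. Spun 3 h at 295,000 x g, 4°C. Then 5 µl of supernatant tested by radial diffusion against mid-log MRSA (4 x 10^6 CFU/ml underlay, 3 h at 37°C, overlay, overnight); clear zones measured.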

[10] = Stability in human serum assessed as drug remaining at 1 mg/ml after 4 hrs; type: ADME, cell-free; details: read-out: Stability
Method in brief: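 At 0, 2, 4 and 8 h, 200-µl aliquots were quenched with 20 µl of 1% TFA, held 10 min at 4°C, and centrifuged. Remaining peptide was quantified by HPLC peak area relative to the unincubated sample. Triplicate runs.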

[11] = test system: Listeria monocytogenes; assay: Antimicrobial activity against Listeria monocytogenes ATCC 19111 infected in BALB/c mouse at 4 mg/kg, iv in presence of increasing concentration of pustulan; type: functional, organism-based; set-up: dose 4 mg/kg

CC(C)C[C@H](NC(=O)CNC(=O)[C@H](Cc1cnc[nH]1)NC(=O)[C@H](Cc1cnc[nH]1)NC(=O)[C@H](CC(C)C)NC(=O)[C@H](CC(C)C)NC(=O)[C@H](C)N)C(=O)N[C@@H](CC(N)=O)C(=O)N[C@@H](CSSC[C@H](NC(=O)[C@H](CC(N)=O)NC(=O)[C@H](CC(C)C)NC(=O)CNC(=O)[C@H](Cc1cnc[nH]1)NC(=O)[C@H](Cc1cnc[nH]1)NC(=O)[C@H](CC(C)C)NC(=O)[C@H](CC(C)C)NC(=O)[C@H](C)NC(=O)[C@H](CC(N)=O)NC(=O)[C@H](CC(C)C)NC(=O)[C@H](Cc1c[nH]c2ccccc12)NC(=O)[C@@H](N)CCCCN)C(=O)N[C@@H](C)C(=O)N[C@@H](CCCCN)C(=O)NCC(=O)N[C@H](C(=O)N[C@@H](CC(C)C)C(=O)N[C@@H](C)C(=O)O)C(C)C)C(=O)N[C@@H](C)C(=O)N[C@@H](CCCCN)C(=O)NCC(=O)N[C@H](C(=O)N[C@@H](CC(C)C)C(=O)N[C@@H](C)C(=O)O)C(C)C (I: H-KWLNALLHHGLNCAKGVLA-OH / II: H-ALLHHGLNCAKGVLA-OH; disulfide I:13-II:9)
Activity [1]: Active
Activity [2]: Active
Activity [3]: Active
survival at 4 mg/kg [4]: 100%
Activity [5]: Non-toxic
survival at 4 mg/kg [6]: 90%
MIC [7]: 8 µg/mL (≈ 2.24 µM)
Activity [8]: Active
Activity [9]: Active
remaining at 4 h, 1 mg/ml [10]: > 70%
Activity [11]: Active
